Measurements pooled from the literature.
Protocols differ between the studies behind these lines.
Target: Ephrin type-B receptor 1 (EPHB1, Homo sapiens, UniProt P54762)
Sequence (P54762 18-984, as in one of the studies): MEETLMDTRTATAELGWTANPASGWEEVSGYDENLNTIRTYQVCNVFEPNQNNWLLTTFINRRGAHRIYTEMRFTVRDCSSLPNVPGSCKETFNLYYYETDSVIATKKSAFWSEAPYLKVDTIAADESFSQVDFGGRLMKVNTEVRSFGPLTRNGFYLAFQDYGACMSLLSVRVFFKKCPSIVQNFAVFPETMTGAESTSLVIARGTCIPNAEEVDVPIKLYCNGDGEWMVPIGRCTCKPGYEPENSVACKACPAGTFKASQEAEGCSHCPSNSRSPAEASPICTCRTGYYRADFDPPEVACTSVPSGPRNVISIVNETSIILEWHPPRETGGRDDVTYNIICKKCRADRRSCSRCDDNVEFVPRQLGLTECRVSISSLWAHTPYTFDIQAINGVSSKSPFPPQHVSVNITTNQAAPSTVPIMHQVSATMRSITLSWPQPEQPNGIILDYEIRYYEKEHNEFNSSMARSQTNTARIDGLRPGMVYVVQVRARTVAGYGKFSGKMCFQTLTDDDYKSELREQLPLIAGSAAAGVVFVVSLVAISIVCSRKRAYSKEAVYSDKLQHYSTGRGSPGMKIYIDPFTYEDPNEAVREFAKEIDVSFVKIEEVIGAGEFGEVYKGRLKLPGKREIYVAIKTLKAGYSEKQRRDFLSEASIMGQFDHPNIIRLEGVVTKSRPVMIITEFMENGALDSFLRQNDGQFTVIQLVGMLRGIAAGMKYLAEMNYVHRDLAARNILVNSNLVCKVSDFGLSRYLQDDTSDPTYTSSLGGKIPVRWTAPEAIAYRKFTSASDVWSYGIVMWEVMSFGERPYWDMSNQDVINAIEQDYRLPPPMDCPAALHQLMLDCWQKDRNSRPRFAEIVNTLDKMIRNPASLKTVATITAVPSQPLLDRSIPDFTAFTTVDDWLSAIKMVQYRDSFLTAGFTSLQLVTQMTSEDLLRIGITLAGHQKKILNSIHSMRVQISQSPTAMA

Compound	observed	technique	tested at	remaining binding [%]
Cc1cnc(Nc2ccc(C(=O)N3CCC(N4CCCC4)CC3)cc2)nc1-c1cc2ccccc2s1	binding	competition with immobilised ligand	1 µM	4.4
Nc1cnc(N2CCc3cc(S(=O)(=O)Nc4c(F)cc(Cl)cc4F)cc(N4CCCC4=O)c32)nc1	cell-free assay	competition with immobilised ligand	1 µM	92
CN(C)c1ncc(F)c(-c2cnn3ncccc23)n1	binding		1 µM	100
CN1CCN(c2cnc3c(C4CCN(C(=O)c5ccc(OC(F)(F)F)cc5N)CC4)ncnc3c2)CC1	cell-free assay	competition with immobilised ligand	1 µM	100
N[C@H]1CCN(c2nccc(-c3cnn4ncccc34)n2)C1	binding		1 µM	100
Nc1ncc2c(n1)-c1c([nH]c3ccc(C#CC4CC4)cc13)CCCC2	binding	competition with immobilised ligand	1 µM	92
CN(c1nccc(-c2cnn3ncccc23)n1)C1CC1	binding		1 µM	100
Cc1cc(NC(=O)c2cccc(S(F)(F)(F)(F)F)c2)cc(-n2ccn3nc(-c4cccnc4)cc23)c1	cell-free assay	competition with immobilised ligand	1 µM	100
O=C(NCCCN1CCOCC1)c1ccc(Nc2nccc(-c3cc4ccccc4s3)n2)cc1	binding	competition with immobilised ligand	1 µM	77
O=C(NCC1CCOCC1)c1n[nH]cc1NC(=O)c1c(F)cccc1F	binding	competition with immobilised ligand	1 µM	100
Cc1cnn2ncc(-c3ccnc(N(C)C)n3)c2c1	binding		1 µM	100
CO[C@@H](C)c1c(Nc2ccc([C@H](N(C)C(=O)C3CCS(=O)(=O)CC3)C(F)(F)F)cc2)cnc2cc(Cl)nn12	cell-free assay	competition with immobilised ligand	1 µM	86
C[C@@H](c1ccc(-n2cnc3c(N)ncnc32)cc1)N1CCc2nn(C)c(Cc3ccccc3)c2C1=O	binding	competition with immobilised ligand	0.1 µM	70
O=C(c1ccc(Nc2ncc(Cl)c(-c3cc4ccccc4s3)n2)cc1)N1CCC(N2CCCC2)CC1	binding	competition with immobilised ligand	1 µM	33
O=C(O)c1cc(-c2ccc(C3CCNCC3)cc2)c2ccc(-c3ccc(C(F)(F)F)cc3)cc2c1	cell-free assay	competition with immobilised ligand	1 µM	100
CC1CCCN1c1nccc(-c2cnn3ncccc23)n1 (centres unmarked)	binding		1 µM	100
CNC(=O)[C@@H]1CC[C@@H](n2c(-c3ccc4cnccc4c3)nc3ccc(C(=O)NCc4cccc(C(N)=O)c4)cc32)C1	binding	competition with immobilised ligand	1 µM	100
c1cncc(-c2cccc(Nc3nccc(NC4CCCCC4)n3)c2)c1	binding	competition with immobilised ligand	10 µM	81
C[C@H]1CCN(c2nccc(-c3cnn4ncccc34)n2)C1	binding		1 µM	100
CC(C)(O)c1cncc(-c2nc3ccc(F)cc3n2C2CC2)c1	cell-free assay	competition with immobilised ligand	1 µM	100
